Data taken from ChEMBL document CHEMBL1124794, “Synthesis, chemistry, and antineoplastic activity of alpha-halopyridinium salts: potential pyridone prodrugs of acylated vinylogous carbinolamine tumor inhibitors” (J Med Chem, 1990).

Columns and labels:
[1] = Effect of pH on the hydrolysis of pyridinium Moity in 0.05 M buffer concentration at the pH 7.4; assay type: ADME
Procedure, shortened: (§1)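 Pyridinium salt in 0.05 M phosphate buffer, pH 6.0–8.0 (set by pH meter), ionic strength 0.25 M, 25 °C. Decrease in the pyridinium UV absorbance maximum followed over time to give pseudo-first-order kobs and half-life.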

[2] = Effect of pH on the hydrolysis of pyridinium Moity in 0.05 M buffer concentration at the pH 8.0; assay type: ADME; procedure, shortened: as §1
[3] = Effect of phosphate buffer concentration on the hydrolysis of alpha Fluoropyridinium Moity at the concentration of 0.02M, pH 6.5, 25 degree C.; assay type: ADME
Procedure, shortened: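 α-Fluoropyridinium hydrolysis to pyridone in phosphate buffer at 0.02, 0.05 or 0.10 M, pH 6.5 or 8.0, ionic strength […] °C. Pyridinium UV absorbance maximum followed with time to give pseudo-first-order kobs and half-life.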

[4] = Half life at the buffer concentration of 0.05 M.; assay type: ADME
[5] = Half life at the ionic strength 0.10 M NaCl; assay type: ADME
Procedure, shortened: (§2)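 Pyridinium salt in 0.02 M phosphate buffer, pH 7.4, 25 °C, with NaCl varied 0.10–1.0 M. Loss of the pyridinium chromophore's UV absorbance maximum (conversion to pyridone) followed over time. Pseudo-first-order kobs and half-life derived from that decay.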

[6] = Half life at the pH 6.0; assay type: ADME; conditions: buffer
Procedure, shortened: (§3)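 Bis-carbamate in acetonitrile–water (1:1; buffer added to a 0.5 mg/mL acetonitrile solution), 0.05 M buffer, ionic strength 0.136 (KCl), 25 ± 0.1 °C. Buffers: phosphate pH 2.0; citrate pH 3.0–3.5; succinate pH 4.0; acetate pH 5.0; phosphate pH 6.0–8.0; borate pH 9.0; carbonate pH 10.0. HPLC bis-carbamate peak-area loss, ln(area0/areat) vs time slope = kobs. Duplicates averaged.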

[7] = Half life at the pH 6.5; assay type: ADME; conditions: buffer
[8] = Half life at the pH 7.4; assay type: ADME; conditions: buffer
[9] = Half life at the pH 8.0; assay type: ADME; conditions: buffer
MX1 = experiment: In vivo activity against murine MX-1 tumor system at the dose of 150 mg/kg, activity expressed as TDS; 0/6; assay type: functional, Mus musculus
L1210 [10] = experiment: In vivo activity against murine L1210 tumor system at the dose of 50 mg/kg, activity expressed as KE; assay type: functional, Mus musculus
Procedure, shortened: (§4)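 L1210 lymphocytic leukemia: ascitic fluid with ca. 10^6 cells injected ip into CD2F1 mice. Dosing started 24 h after inoculation and was repeated daily for five doses in total, from solutions or suspensions made fresh each day. Toxicity day survivors were scored on day 5. Body weight difference is day 5 minus day 1. %T/C is based on median survival time versus controls.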

L1210 [11] = experiment: In vivo activity against murine L1210 tumor system at the dose of 50 mg/kg, activity expressed as body weight difference; assay type: functional, Mus musculus; procedure, shortened: as §4
[12] = In vivo activity against murine M5076 tumor system at the dose of 25 mg/kg, activity expressed as %T/C.; assay type: functional, Mus musculus
Procedure, shortened: (§5)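 M5076: ascitic fluid with ca. 10^6 cells inoculated ip into CD2F1 mice. Dosing started 24 h after inoculation and was then given every 4 days for four doses in total, from solutions or suspensions made fresh each day. Toxicity day survivors were scored on day 5. Body weight difference is day 14 minus day 1. %T/C is based on median survival time versus controls.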

P388 [13] = experiment: In vivo activity against P388 Lymphocytic Leukemia in CD2F1 mice at the dose of 50 mg/kg, activity expressed as % T/C; assay type: functional, Mus musculus
Procedure, shortened: (§6)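 CD2F1 mice were inoculated with ascitic fluid holding ca. 10^6 P388 cells. Drug was given daily from 24 h after inoculation, from solutions or suspensions made fresh each day, some as a saline suspension. TDS is survivors/initial animals on day 5. BWD is body weight on day 5 minus day 1. %T/C compares median survival of treated and control mice.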

P388 [14] = experiment: In vivo activity against P388 Lymphocytic Leukemia in CD2F1 mice at the dose of 12.5 mg/kg, activity expressed as TDS; 6/6; assay type: functional, Mus musculus; procedure, shortened: as §6
P388 [15] = experiment: In vivo activity against P388 Lymphocytic Leukemia in CD2F1 mice at the dose of 25 mg/kg, activity expressed as TDS; 6/6; assay type: functional, Mus musculus; procedure, shortened: as §6
P388 [16] = experiment: In vivo activity against P388 Lymphocytic Leukemia in CD2F1 mice at the dose of 50 mg/kg, activity expressed as TDS; 6/6; assay type: functional, Mus musculus; procedure, shortened: as §6
P388 [17] = experiment: In vivo activity against P388 Lymphocytic Leukemia in CD2F1 mice at the dose of 12.5 mg/kg, activity expressed as KE; assay type: functional, Mus musculus
P388 [18] = experiment: In vivo activity against P388 Lymphocytic Leukemia in CD2F1 mice at the dose of 50 mg/kg, activity expressed as KE; assay type: functional, Mus musculus
P388 [19] = experiment: In vivo activity against P388 Lymphocytic Leukemia in CD2F1 mice at the dose of 12.5 mg/kg, activity expressed as % T/C; assay type: functional, Mus musculus; procedure, shortened: as §6
P388 [20] = experiment: In vivo activity against P388 Lymphocytic Leukemia in CD2F1 mice at the dose of 25 mg/kg, activity expressed as % T/C; assay type: functional, Mus musculus; procedure, shortened: as §6
P388 [21] = experiment: In vivo activity against P388 Lymphocytic Leukemia in CD2F1 mice at the dose of 100 mg/kg, activity expressed as TDS; 1/6; assay type: functional, Mus musculus; procedure, shortened: as §6
[22] = Effect of Ionic strength (1.0M NaCl)on the hydrolysis of pyridinium Moity in 0.02 M buffer concentration, pH 7.4,25 degree C; assay type: ADME; procedure, shortened: as §2
[23] = Effect of pH on carbamate hydrolysis in 0.05 M buffer concentration at the pH 6.0, 25 degree C.; assay type: ADME; procedure, shortened: as §3
[24] = Effect of phosphate buffer on carbamate hydrolysis in acetonitrile-water at the concentration of 0.01 M on pH 3.0, 25 degree C.; assay type: ADME; conditions: in the assay text read “citrate buffer” for “phosphate buffer”
Procedure, shortened: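 Bis-carbamate in acetonitrile–water (1:1), 25 ± 0.1 °C. Citrate buffer at pH 3.0 or phosphate buffer at pH 7.4, at 0.01, 0.025 or 0.05 M, ionic strength 0.136 (KCl). Kinetics followed by HPLC as the decrease in bis-carbamate peak area. The regression slope of ln(area0/areat) vs time gave pseudo-first-order kobs. Duplicates averaged.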

[25] = Half life at the pH 5.0; assay type: ADME; conditions: buffer; procedure, shortened: as §3
L1210 [26] = experiment: In vivo activity against murine L1210 tumor system at the dose of 166.7 mg/kg, activity expressed as KE; assay type: functional, Mus musculus; procedure, shortened: as §4
L1210 [27] = experiment: In vivo activity against murine L1210 tumor system at the dose of 21.6 mg/kg, activity expressed as KE; assay type: functional, Mus musculus; procedure, shortened: as §4
[28] = In vivo activity against murine M5076 tumor system at the dose of 21.6 mg/kg, activity expressed as TDS; 10/10; assay type: functional, Mus musculus; procedure, shortened: as §5
[29] = In vivo activity against murine M5076 tumor system at the dose of 21.6 mg/kg, activity expressed as body weight difference; T-C; assay type: functional, Mus musculus; procedure, shortened: as §5
[30] = In vivo activity against murine M5076 tumor system at the dose of 100 mg/kg, activity expressed as KE; assay type: functional, Mus musculus; procedure, shortened: as §5
[31] = In vivo activity against murine M5076 tumor system at the dose of 36 mg/kg, activity expressed as KE; assay type: functional, Mus musculus; procedure, shortened: as §5
P388 [32] = experiment: In vivo activity against P388 Lymphocytic Leukemia in CD2F1 mice at the dose of 100 mg/kg, activity expressed as % T/C; assay type: functional, Mus musculus; procedure, shortened: as §6

Compound	half-life [4] [min]	half-life [6] [min]	half-life [8] [min]	half-life [9] [min]	T/C (P388 [13]) [%]	TDS (P388 [14])	TDS (P388 [15])	TDS (P388 [16])	KE (P388 [17])	KE (P388 [18])	T/C (P388 [19]) [%]	T/C (P388 [20]) [%]	other results
CC(C)NC(=O)OCc1c(COC(=O)NC(C)C)c(-c2cc[n+](C)c(F)c2)n2c1CCC2.[I-]	34.6	158	20.5	13.3	157	6	6	6	0.75	1.32	149	141	K obs [1]: 0.0337 min⁻¹; K obs [2]: 0.052 min⁻¹; K obs [3]: 0.0052 min⁻¹; half-life [5]: 29.1 min; half-life [7]: 45.3 min; TDS (MX1): 0; KE (L1210 [10]): -1.94; BWD (L1210 [11]): -0.8 g; T/C [12]: 104%; TDS (P388 [21]): 1; K obs [22]: 0.007 min⁻¹
CC(C)NC(=O)OCc1c(COC(=O)NC(C)C)c(-c2ccn(C)c(=O)c2)n2c1CCC2	53.5	51.4	53.5	54.1	132	6	6	6	-1.39	-0.38	116	130	K obs [23]: 0.0135 min⁻¹; K obs [24]: 0.0349 min⁻¹; half-life [25]: 50 min; KE (L1210 [26]): -2.29; KE (L1210 [27]): -0.86; TDS [28]: 10; BWD [29]: 1.7 g; KE [30]: -1.49; KE [31]: -1.69; T/C (P388 [32]): 148%
